Measured values reported in ChEMBL document CHEMBL1138182, “Structure activity relationships of 5-, 6-, and 7-methyl-substituted azepan-3-one cathepsin K inhibitors” (J Med Chem, 2006).

What was measured:
Cathepsin L2 = biological target: T1, Cathepsin L2 (Homo sapiens, UniProt O60911); experiment: Inhibition of human cathepsin V; details: read-out: Ki app
T1 sequence (O60911 whole entry): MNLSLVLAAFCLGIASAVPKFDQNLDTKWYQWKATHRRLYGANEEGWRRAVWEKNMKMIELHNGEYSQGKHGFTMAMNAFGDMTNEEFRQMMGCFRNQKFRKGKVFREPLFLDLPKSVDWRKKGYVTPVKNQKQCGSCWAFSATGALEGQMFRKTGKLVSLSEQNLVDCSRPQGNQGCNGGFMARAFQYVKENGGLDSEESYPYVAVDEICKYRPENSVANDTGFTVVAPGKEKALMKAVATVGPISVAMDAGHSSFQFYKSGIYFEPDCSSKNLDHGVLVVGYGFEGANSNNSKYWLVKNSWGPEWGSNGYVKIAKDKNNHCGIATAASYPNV
Summary of the method: (§1)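 Recombinant human enzyme with fluorogenic substrate, typically Cbz-Phe-Arg-AMC, in 100 mM sodium acetate pH 5.5 with 20 mM cysteine and 5 mM EDTA, at ambient temperature. Enzyme added last to inhibitor plus substrate. AMC fluorescence read at ex 360/em 460. Progress curves at variable inhibitor concentrations were fitted for Ki,app, by competitive velocity equation or slow-binding exponential.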

[1] = Oral bioavailability in cynomolgus monkey; format: ADME, organism-based, Macaca fascicularis; details: in vivo
Summary of the method: (§2)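 Cynomolgus monkeys (male, n = 3) in an iv × po crossover. Dosed by 1-h iv infusion of 1-2 mg/kg via temporary saphenous vein catheter, then 2-4 mg/kg oral gavage 7 days later. Vehicle: aqueous <2% DMSO, <20% hydroxypropyl-β-cyclodextrin. Femoral-vein plasma measured by LC/MS/MS, LLOQ 1.0-10 ng/mL. Parameters by noncompartmental methods.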

[2] = Protein binding in plasma; format: ADME, cell-free; details: rat, read-out: PPB (converted)
Summary of the method: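 Rat plasma; binding determined by equilibrium dialysis or ultrafiltration.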

[3] = Volume of distribution in iv dosed cynomolgus monkey; format: ADME, organism-based, Macaca fascicularis; details: in vivo, read-out: Vdss; summary of the method: as §2
[4] = Permeability in MDCK cells at 10 uM; format: ADME, cell-based, Canis lupus familiaris; details: dog, read-out: permeability
Summary of the method: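 MDCK cells at passage 60-80, grown in MEM + 10% FBS at 37 °C, 5% CO2, seeded on Transwells and assayed 3 days after seeding. After ~1 h equilibration in HBSS with 25 mM glucose and 25 mM HEPES, 10 µM compound (1% DMSO final) was added apically. Basolateral concentration measured by LC/MS/MS over 3600 s, Papp calculated, duplicates, propranolol and mannitol controls.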

Osteoclast = experiment: Effect on collagen […] in osteoclast bone resorption assay; format: functional, cell-based; details: Homo sapiens
Summary of the method: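 Human osteoclastoma-derived osteoclasts on bovine cortical bone slices, incubated 48 h with a range of compound concentrations. Type-I collagen C-telopeptide release measured by ELISA.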

[5] = Permeability in artificial membrane; format: ADME, cell membranes; details: PAMPA; read-out: permeability
[6] = Clearance in iv dosed cynomolgus monkey; format: ADME, organism-based, Macaca fascicularis; details: in vivo; summary of the method: as §2
[7] = Half life in iv dosed cynomolgus monkey; format: ADME, organism-based, Macaca fascicularis; details: in vivo; summary of the method: as §2
Cathepsin K [8] = biological target: T2, Cathepsin K (Homo sapiens, UniProt P43235); experiment: Inhibition of human cathepsin K; details: read-out: Ki app
T2 sequence (P43235 whole entry): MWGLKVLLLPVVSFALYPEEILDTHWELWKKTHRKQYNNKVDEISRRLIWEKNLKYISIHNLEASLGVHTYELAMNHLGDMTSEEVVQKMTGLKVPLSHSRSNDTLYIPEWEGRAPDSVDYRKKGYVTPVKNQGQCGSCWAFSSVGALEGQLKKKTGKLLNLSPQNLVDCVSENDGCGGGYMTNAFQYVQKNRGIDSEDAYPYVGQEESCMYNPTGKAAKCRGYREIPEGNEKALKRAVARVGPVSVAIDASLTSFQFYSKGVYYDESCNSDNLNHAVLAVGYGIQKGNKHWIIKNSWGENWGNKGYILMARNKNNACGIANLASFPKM

Cathepsin B = Cathepsin B (Homo sapiens, UniProt P07858); experiment: Inhibition of human cathepsin B; details: read-out: Ki app; summary of the method: as §1
Cathepsin S = Cathepsin S (Homo sapiens, UniProt P25774); experiment: Inhibition of human cathepsin S; details: read-out: Ki app
Sequence of Cathepsin S (P25774 whole entry): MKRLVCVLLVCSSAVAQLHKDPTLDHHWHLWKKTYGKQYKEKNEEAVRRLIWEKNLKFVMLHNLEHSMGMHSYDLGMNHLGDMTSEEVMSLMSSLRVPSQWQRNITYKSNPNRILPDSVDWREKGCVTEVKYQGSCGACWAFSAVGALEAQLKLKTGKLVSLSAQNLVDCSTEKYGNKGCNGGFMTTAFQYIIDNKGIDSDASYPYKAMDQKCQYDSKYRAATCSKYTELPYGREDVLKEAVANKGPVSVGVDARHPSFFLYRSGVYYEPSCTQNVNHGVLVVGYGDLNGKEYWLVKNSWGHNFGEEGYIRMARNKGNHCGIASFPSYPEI

Cathepsin K [9] = biological target: T3, Cathepsin K (Rattus norvegicus, UniProt O35186); experiment: Inhibition of rat cathepsin K; details: read-out: Ki app
T3 sequence (O35186 whole entry): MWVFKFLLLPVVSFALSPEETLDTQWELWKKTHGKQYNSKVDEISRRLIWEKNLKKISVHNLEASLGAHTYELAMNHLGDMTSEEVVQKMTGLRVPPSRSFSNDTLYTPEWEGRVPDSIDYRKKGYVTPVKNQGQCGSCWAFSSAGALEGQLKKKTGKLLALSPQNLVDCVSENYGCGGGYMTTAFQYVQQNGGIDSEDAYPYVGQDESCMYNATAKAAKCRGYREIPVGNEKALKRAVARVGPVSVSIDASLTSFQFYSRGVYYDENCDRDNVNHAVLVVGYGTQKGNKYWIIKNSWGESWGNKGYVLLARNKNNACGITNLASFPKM
Summary of the method: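 Recombinant enzyme; fluorogenic peptide substrate (typically Cbz-Phe-Arg-AMC) in 100 mM sodium acetate pH 5.5 with 20 mM cysteine and 5 mM EDTA, ambient temperature. Reaction started by adding enzyme to inhibitor plus substrate at variable inhibitor concentrations; AMC fluorescence (ex 360, em 460 nm) followed as progress curves. Ki,app obtained by fitting to the competitive velocity equation or the slow-binding progress-curve equation.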

[10] = Oral bioavailability in Sprague-Dawley rat; format: ADME, organism-based; details: in vivo
Summary of the method: (§3)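 Male Sprague-Dawley rats, n = 3, iv/po crossover. Dosed iv as a 1-2 mg/kg 0.5-h infusion through an indwelling femoral vein catheter, then 2-4 mg/kg oral gavage 2 days later. Vehicle: aqueous, <2% DMSO, <20% hydroxypropyl-β-cyclodextrin. Tail-vein plasma sampled at timed intervals, measured by LC/MS/MS (LLOQ 1.0-10 ng/mL). Noncompartmental analysis.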

[11] = Clearance in iv dosed Sprague-Dawley rat; format: ADME, organism-based; details: in vivo; summary of the method: as §3
[12] = Half life in iv dosed Sprague-Dawley rat; format: ADME, organism-based; details: in vivo; summary of the method: as §3
[13] = Volume of distribution in iv dosed Sprague-Dawley rat; format: ADME, organism-based; details: in vivo, read-out: Vdss; summary of the method: as §3

Compound	fraction unbound [2]	Papp at 10 µM [4]	IC50 (Osteoclast)	Papp [5]	Ki (Cathepsin K [8])	Ki (Cathepsin B)	Ki (Cathepsin S)	Ki (Cathepsin K [9])	also measured
CC(C)C[C@H](NC(=O)c1cc2ccccc2o1)C(=O)N[C@H]1CCCN(S(=O)(=O)c2ccccn2)CC1=O	0.03	57 ×10⁻⁶ cm/s	63 nM	53 ×10⁻⁶ cm/s	–	–	–	–	Ki (Cathepsin L2): 1.8 nM; bioavailability [1]: 7.3%; Vd [3]: 0.72 L/kg; clearance [6]: 13.9 mL/min/kg; half-life [7]: 36.5 min
CC(C)C[C@H](NC(=O)c1cc2ccccc2o1)C(=O)N[C@H]1C(=O)CN(S(=O)(=O)c2ccccn2)CC[C@H]1C	–	–	–	–	42 nM	> 1000 nM	–	–	–
CC(C)C[C@H](NC(=O)c1cc2ccccc2o1)C(=O)N[C@@H]1CC[C@@H](C)N(S(=O)(=O)c2ccccn2)CC1=O	–	–	–	–	–	–	92 nM	430 nM	–
CC(C)C[C@H](NC(=O)c1cc2ccccc2o1)C(=O)N[C@H]1CC[C@@H](C)N(S(=O)(=O)c2ccccn2)CC1=O [RELACATIB]	0.032	47 ×10⁻⁶ cm/s	22 nM	47 ×10⁻⁶ cm/s	–	13 nM	1.6 nM	8 nM	Ki (Cathepsin L2): 0.063 nM; bioavailability [1]: 27.6%; Vd [3]: 0.95 L/kg; bioavailability [10]: 89.4%; clearance [6]: 11.7 mL/min/kg; clearance [11]: 19.5 mL/min/kg; half-life [12]: 109 min; Vd [13]: 1.79 L/kg; half-life [7]: 168 min
CC(C)C[C@H](NC(=O)c1cc2ccccc2o1)C(=O)N[C@@H]1CC[C@H](C)N(S(=O)(=O)c2ccccn2)CC1=O	–	–	–	–	–	–	110 nM	790 nM	–
CC(C)C[C@H](NC(=O)c1cc2ccccc2o1)C(=O)N[C@@H]1C[C@H](C)CN(S(=O)(=O)c2ccccn2)CC1=O	–	–	–	–	4.5 nM	–	8.3 nM	660 nM	–
CC(C)C[C@H](NC(=O)c1cc2ccccc2o1)C(=O)N[C@H]1C[C@H](C)CN(S(=O)(=O)c2ccccn2)CC1=O	0.044	49 ×10⁻⁶ cm/s	35 nM	56 ×10⁻⁶ cm/s	0.14 nM	–	5.8 nM	73 nM	bioavailability [10]: 26.2%; clearance [11]: 34.4 mL/min/kg; half-life [12]: 51.6 min; Vd [13]: 1.46 L/kg
CC(C)C[C@H](NC(=O)c1cc2ccccc2o1)C(=O)N[C@@H]1C(=O)CN(S(=O)(=O)c2ccccn2)CC[C@@H]1C	0.053	55 ×10⁻⁶ cm/s	20 nM	68 ×10⁻⁶ cm/s	0.0099 nM	32 nM	–	–	bioavailability [10]: < 5.4%; clearance [11]: 80.5 mL/min/kg; half-life [12]: 58.5 min; Vd [13]: 4.7 L/kg
CC(C)C[C@H](NC(=O)c1cc2ccccc2o1)C(=O)N[C@@H]1C[C@@H](C)CN(S(=O)(=O)c2ccccn2)CC1=O	–	–	–	–	30 nM	–	300 nM	> 1000 nM	–
CC(C)C[C@H](NC(=O)c1cc2ccccc2o1)C(=O)N[C@H]1C(=O)CN(S(=O)(=O)c2ccccn2)CC[C@@H]1C	–	–	–	–	19 nM	> 1000 nM	–	–	–
CC(C)C[C@H](NC(=O)c1cc2ccccc2o1)C(=O)N[C@H]1CC[C@H](C)N(S(=O)(=O)c2ccccn2)CC1=O	–	–	–	–	–	–	42 nM	680 nM	–
CC(C)C[C@H](NC(=O)c1cc2ccccc2o1)C(=O)N[C@@H]1C(=O)CN(S(=O)(=O)c2ccccn2)CC[C@H]1C	–	–	–	–	1.5 nM	> 1000 nM	–	–	–
CC(C)C[C@H](NC(=O)c1cc2ccccc2o1)C(=O)N[C@H]1C[C@@H](C)CN(S(=O)(=O)c2ccccn2)CC1=O	–	–	–	–	29 nM	–	350 nM	> 1000 nM	–
